Measurements taken from ChEMBL document CHEMBL1141075, “4-Oxo-4,7-dihydrothieno[2,3-b]pyridines as non-nucleoside inhibitors of human cytomegalovirus and related herpesvirus polymerases” (J Med Chem, 2005).

Columns and labels:
[1] = test system: HFF; experiment: Antiviral activity against human cytomegalovirus (Davis strain) grown on human foreskin fibroblast cells determined by reduction in plaque formation upon incubation at 37 degrees C with the compound dissolved in DMSO; format: functional, cell-based
[2] = target: T1, DNA polymerase delta catalytic subunit (Homo sapiens, UniProt P28340); experiment: Inhibition of human delta DNA polymerase (95 uL) activity in a solution containg […] HEPES (pH 7.5) upon incubation for 12 minutes at 26 degrees C with the compound dissolved in DMSO
T1 sequence (P28340 whole entry): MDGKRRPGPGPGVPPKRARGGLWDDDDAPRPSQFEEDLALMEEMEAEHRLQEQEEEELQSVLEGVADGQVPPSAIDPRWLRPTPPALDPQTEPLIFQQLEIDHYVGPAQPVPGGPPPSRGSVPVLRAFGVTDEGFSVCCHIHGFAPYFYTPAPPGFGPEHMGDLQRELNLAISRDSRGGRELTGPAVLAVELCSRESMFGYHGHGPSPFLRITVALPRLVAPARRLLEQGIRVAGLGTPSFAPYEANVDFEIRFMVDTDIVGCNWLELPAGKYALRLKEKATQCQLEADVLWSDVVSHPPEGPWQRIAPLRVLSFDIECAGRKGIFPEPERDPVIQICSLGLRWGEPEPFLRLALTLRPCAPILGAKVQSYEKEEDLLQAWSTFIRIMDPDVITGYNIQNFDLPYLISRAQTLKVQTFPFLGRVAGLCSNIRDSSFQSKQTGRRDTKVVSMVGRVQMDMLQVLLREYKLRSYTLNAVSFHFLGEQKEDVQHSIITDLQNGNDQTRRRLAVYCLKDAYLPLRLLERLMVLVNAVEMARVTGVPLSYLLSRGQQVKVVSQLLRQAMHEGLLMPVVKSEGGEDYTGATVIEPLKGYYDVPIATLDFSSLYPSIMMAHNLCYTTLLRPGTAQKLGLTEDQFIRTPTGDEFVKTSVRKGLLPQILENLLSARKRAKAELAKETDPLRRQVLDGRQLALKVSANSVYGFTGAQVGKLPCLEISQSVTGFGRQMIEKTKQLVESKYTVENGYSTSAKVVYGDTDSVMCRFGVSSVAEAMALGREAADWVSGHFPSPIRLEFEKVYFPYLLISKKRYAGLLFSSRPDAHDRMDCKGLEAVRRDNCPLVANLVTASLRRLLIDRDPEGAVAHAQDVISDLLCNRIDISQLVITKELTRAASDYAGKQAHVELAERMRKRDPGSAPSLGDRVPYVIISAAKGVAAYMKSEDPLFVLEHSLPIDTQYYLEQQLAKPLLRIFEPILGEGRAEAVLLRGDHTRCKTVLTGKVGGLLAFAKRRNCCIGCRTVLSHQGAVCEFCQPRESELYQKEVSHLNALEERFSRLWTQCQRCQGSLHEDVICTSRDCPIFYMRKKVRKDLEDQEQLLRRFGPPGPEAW

[3] = Toxicity on uninfected human foreskin fibroblast cells determined in microscopic evaluation and quantitative neutral red dye uptake assay; format: cell-based; conditions: uninfected human foreskin fibroblast (HFF) cells
Summary of the method: (§1)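 Uninfected cells were seeded as subconfluent monolayers and exposed to compound for 3 days. Viability was judged both by microscopic inspection and by quantitative neutral red dye uptake, giving CC50.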

[4] = test system: HFF; experiment: Antiviral activity against Varicella-Zoster virus (Webster strain) grown on human foreskin fibroblast cells determined by vedduction in plaque formation upon incubation at 37 degrees C with the compound dissolved in DMSO until plaque were formed; format: functional, cell-based
Summary of the method: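 Monolayers of human foreskin fibroblasts were infected with about 50 PFU per well for 1 h at 37 °C. The inoculum was then replaced with DMEM containing 10% FBS, 0.8% carboxymethyl cellulose and diluted compound from 200-fold DMSO stocks. Plates were incubated at 37 °C until plaques formed. Plaques were counted microscopically or after 0.1% crystal violet staining. IC50 came from linear regression of % inhibition versus untreated controls.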

[5] = Toxicity on uninfected African green monkey kidney cells determined in microscopic evaluation and quantitative neutral red dye uptake assay; format: cell-based; conditions: chlorocebus sabaeus, uninfected African green monkey kidney (Vero) cells; summary of the method: as §1

IC50 [2] [nM] | SMILES | IC50 [1] [nM] | CC50 [3] [nM] | IC50 [4] [nM] | CC50 [5] [nM]
> 40000 | Cn1cc(C(=O)NCc2ccc(Cl)cc2)c(=O)c2cc(CN3CCOCC3)ccc21 | 900 | > 100000 | 340 | > 100000
> 40000 | O=C(NCc1ccc(Cl)cc1)c1cnc2ccc(CCCO)cc2c1O | 1000 | > 100000 | 170 | > 100000

SMILES | IC50 [2] [nM] | IC50 [1] [nM] | CC50 [3] [nM] | IC50 [4] [nM] | CC50 [5] [nM]
Cn1cc(C(=O)NCc2ccc(Cl)cc2)c(=O)c2cc(CN3CCOCC3)sc21 | > 40000 | 800 | > 100000 | 770 | > 100000
